These results are taken from ChEMBL document CHEMBL4609986 (Bioorg Med Chem, 2020).

Series [1] has as its target T1, Dual specificity tyrosine-phosphorylation-regulated kinase 1A (Homo sapiens, UniProt Q13627). In words: Inhibition of human DYRK1A transfected in HEK293T cells co-transfected with Renilla plasmid, pGL3-NFAT and NFATc1 assessed as derepression of NFAT-dependent luciferase activity measured after 48 hrs by luciferase assay. It is filed as cell-based, HEK-293T. In a few lines: (§1)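 HEK293T cells transfected with PEI using DYRK1A, Renilla plasmid, IL-2-based pGL3-NFAT firefly reporter and NFATc1. Next day the same transfected population was split into 96-well plates; 6 h later cells were treated for 48 h (11-point dose curve, n = 4), then lysed. EC50 from firefly/Renilla ratio, 4-parameter agonist fit. CC50 from loss of constitutive Renilla signal, 4-parameter inhibitor fit.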

Series [2] deals with T2, AURKB (Aurora kinase B) (Homo sapiens, UniProt Q96GD4). In words: Inhibition of AURKB in human HEK293T cells assessed as reduction in cell viability at 90 to 270 nM measured after 48 hrs in presence of 40 nM AZD-1152-HQPA relative to control. In kind it is cell-based, HEK-293T. In a few lines:
(§2)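 HEK293T cells treated 48 h with the compound alone or combined with a second kinase inhibitor at the stated level, then fixed, stained and counted. Cell number expressed as a percentage of untreated wells; n = 4-16.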

The nature of series [3]: Cytotoxicity against mouse R7T1 cells assessed as reduction in cell viability measured after 48 hrs by Hoechst 33342 staining based analysis. In a few lines: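 Mouse R7T1 β-cells cultured in high-glucose DMEM with 10% FBS, doxycycline and pyruvate, plated at 25,000 cells/well. Treated in quadruplicate 6 h later (0.169–10,000 nM) for 48 h. Cells fixed in paraformaldehyde and stained with 4 μM Hoechst 33342; nuclei counted by high-content imaging.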

Series [4] deals with T1, Dual specificity tyrosine-phosphorylation-regulated kinase 1A. The series is described as follows: Inhibition of DYRK1A in human pancreatic islets assessed as induction of pancreatic beta-cells replication measured after 48 hrs by Hoechst 33342 staining based analysis. In a few lines:
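Human islets (85-95% purity) rested 12 h in low-glucose DMEM with 10% FBS and 20 nM exendin-4. Dispersed to single cells and plated on 804G-conditioned-matrix 384-well plates for 48 h. Treated 48 h, then fixed with 4% PFA. Stained with anti-insulin, anti-Ki-67 and 4 μM Hoechst 33342; Ki67+Insulin+/Insulin+ scored by high-content imaging against per-plate cutoffs.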

The target of series [5] is T3, Aurora kinase B (Homo sapiens, UniProt Q96GD4). In words: Inhibition of AURKB in human HEK293T cells assessed as reduction in cell viability at 30 to 70 nM measured after 48 hrs. The following applies: hek-293t, 0.27 µM, in the assay text read “30 to 270 nM” for “30 to 70 nM”. In kind it is cell-based. In a few lines: as §2
Series [6] can be described thus: Apparent permeability in human Caco2 cells measured after 2 hrs by LC-MS/MS analysis. The following applies: Caco-2. In kind it is ADME, cell-based, Caco-2. In short, it runs like this:
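Caco-2 monolayers grown on polycarbonate filter inserts (5 × 10⁵ cells/well seeded) and differentiated 21 ± 4 days. Transport run in HBSS with 25 mM HEPES, pH 7.4, 37 °C; compound added donor side. Receiver sampled over 2 h, donor at 0 and 2 h; LC-MS/MS with internal standard. Papp = (dC_rec/dt)/(A × C0,donor) × 10^6.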
A general note: Caco-2 monolayers are a common model of the intestinal barrier.

Series [7] has as its target Maternal embryonic leucine zipper kinase (Homo sapiens, UniProt Q14680). The series is described as follows: Inhibition of wild-type human full length MELK (M1 to V651 residues) expressed in bacterial expression system assessed as residual activity at 500 nM by Kinomescan method relative to control. In short, it runs like this: (§3)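 Kinase panel of 468 kinases, scored as residual activity at 100 nM or 500 nM test compound.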

For series [8], the target named is T3, Aurora kinase B. The series is described as follows: Inhibition of AURKB in human HEK293T cells assessed as reduction in cell viability at 270 nM measured after 48 hrs in presence of 10 uM TAK-733. It is filed as cell-based. The note with it: hek-293t, 0.27 µM. In a few lines: as §2
The target of series [9] is T4, Tyrosine-protein kinase ABL1 (Homo sapiens, UniProt P00519). The series is described as follows: Inhibition of ABL1 in human HEK293T cells assessed as cell death at 30 to 270 nM measured after 48 hrs in presence of 1 uM imatinib. The following applies: hek-293t, 0.27 µM, in the assay text read “3 uM imatinib” for “1 uM imatinib”. In kind it is cell-based. In short, it runs like this:
as §2

Series [10] has as its target T1, Dual specificity tyrosine-phosphorylation-regulated kinase 1A. The series is described as follows: Inhibition of wild-type human partial length DYRK1A (H129 to S509 residues) expressed in mammalian expression system assessed as residual activity at 500 nM by Kinomescan method relative to control. In a few lines:
as §3

Series [11] is described as follows: Half life in human liver microsomes at 1 uM preincubated for 10 mins followed by NADPH addition and measured up to 40 mins by LC-MS/MS analysis. It is filed as ADME, Microsome. In short, it runs like this:
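Human or mouse liver microsomes, each run separately, in 100 mM KxPO4 pH 7.4 with 10 mM MgCl2 and 1 μM test compound. Pre-incubated 10 min at 37 °C, then started with 1 mM NADPH. Quenched in acetonitrile stop solution at 0, 10, 20 and 40 min, centrifuged, diluted and analysed by LC-MS/MS.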
In general terms: Liver microsomes are vesicles of endoplasmic reticulum, rich in cytochrome P450 enzymes.

The target in series [12] is T2, AURKB (Aurora kinase B). The series is described as follows: Inhibition of AURKB in human HEK293T cells assessed as reduction in cell viability at 90 to 270 nM measured after 48 hrs in presence of 40 nM MLN-8054 relative to control. In kind it is cell-based, HEK-293T. In a few lines: as §2
The target of series [13] is T2, AURKB (Aurora kinase B). In words: Inhibition of AURKB in human HEK293T cells assessed as reduction in cell viability at 90 nM measured after 48 hrs in presence of 3 uM MK-5108 relative to control. In kind it is cell-based, HEK-293T. In short, it runs like this: as §2
Series [14] deals with T4, Tyrosine-protein kinase ABL1. The series is described as follows: Inhibition of wild-type human non-phosphorylated ABL1 (S229 to K512 residues) expressed in mammalian expression system assessed as residual activity at 500 nM by Kinomescan method relative to control. In short, it runs like this:
as §3

Series [15] has as its target T3, Aurora kinase B. The series is described as follows: Inhibition of wild-type human partial length AURKB (D25 to A303 residues) expressed in mammalian expression system assessed as residual activity at 500 nM by Kinomescan method relative to control. In short, it runs like this: as §3
A further series deals with HEK-293T. In words: Cytotoxicity against human HEK293T cells transfected with DYRK1A co-tranfected with Renilla plasmid, pGL3-NFAT and NFATc1 assessed as reduction in luciferase activity by measuring cell number. The note with it: hek-293t. It is filed as cell-based. In a few lines:
as §1

The target of series [16] is Dual specificity mitogen-activated protein kinase kinase 2 (Homo sapiens) (UniProt P36507). In words: Inhibition of wild-type human full length MEK2 (M1 to V400 residues) expressed in mammalian expression system assessed as residual activity at 500 nM by Kinomescan method relative to control. In short, it runs like this:
as §3

In series [17] the target is T2, AURKB (Aurora kinase B). In words: Inhibition of AURKB in human HEK293T cells assessed as reduction in cell viability at 30 nM measured after 48 hrs in presence of 3 uM MK-5108 relative to control. It is filed as cell-based, HEK-293T. In short, it runs like this:
as §2

Series [18] deals with T4, Tyrosine-protein kinase ABL1. The series is described as follows: Inhibition of wild-type human phosphorylated ABL1 (S229 to K512 residues) expressed in mammalian expression system assessed as residual activity at 500 nM by Kinomescan method relative to control. In short, it runs like this:
as §3

The species entered for the next series is Homo sapiens. In words: Selectivity index, ratio of CC50 for human HEK293T cells transfected with DYRK1A co-tranfected with Renilla plasmid, pGL3-NFAT and NFATc1 assessed as reduction in luciferase activity by measuring cell number to EC50 for human DYRK1A transfected in HEK293T cells co-transfected with Renilla plasmid, pGL3-NFAT and NFATc1 assessed as derepression of NFAT-dependent luciferase activity measured after 48 hrs by luciferase assay. It is filed as cell-based. In short, it runs like this: as §1

T3 sequence (Q96GD4 whole entry): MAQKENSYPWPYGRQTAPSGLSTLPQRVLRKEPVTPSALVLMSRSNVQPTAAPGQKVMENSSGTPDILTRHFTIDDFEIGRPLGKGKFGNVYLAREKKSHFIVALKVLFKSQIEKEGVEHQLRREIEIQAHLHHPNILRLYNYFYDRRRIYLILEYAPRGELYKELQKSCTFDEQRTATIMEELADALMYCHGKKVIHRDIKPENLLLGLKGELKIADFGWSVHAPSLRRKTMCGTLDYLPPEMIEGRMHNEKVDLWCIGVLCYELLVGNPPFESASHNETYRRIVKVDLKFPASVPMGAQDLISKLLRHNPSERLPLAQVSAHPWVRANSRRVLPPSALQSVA
T2 sequence (Q96GD4 whole entry): as above
T4 sequence (P00519 whole entry): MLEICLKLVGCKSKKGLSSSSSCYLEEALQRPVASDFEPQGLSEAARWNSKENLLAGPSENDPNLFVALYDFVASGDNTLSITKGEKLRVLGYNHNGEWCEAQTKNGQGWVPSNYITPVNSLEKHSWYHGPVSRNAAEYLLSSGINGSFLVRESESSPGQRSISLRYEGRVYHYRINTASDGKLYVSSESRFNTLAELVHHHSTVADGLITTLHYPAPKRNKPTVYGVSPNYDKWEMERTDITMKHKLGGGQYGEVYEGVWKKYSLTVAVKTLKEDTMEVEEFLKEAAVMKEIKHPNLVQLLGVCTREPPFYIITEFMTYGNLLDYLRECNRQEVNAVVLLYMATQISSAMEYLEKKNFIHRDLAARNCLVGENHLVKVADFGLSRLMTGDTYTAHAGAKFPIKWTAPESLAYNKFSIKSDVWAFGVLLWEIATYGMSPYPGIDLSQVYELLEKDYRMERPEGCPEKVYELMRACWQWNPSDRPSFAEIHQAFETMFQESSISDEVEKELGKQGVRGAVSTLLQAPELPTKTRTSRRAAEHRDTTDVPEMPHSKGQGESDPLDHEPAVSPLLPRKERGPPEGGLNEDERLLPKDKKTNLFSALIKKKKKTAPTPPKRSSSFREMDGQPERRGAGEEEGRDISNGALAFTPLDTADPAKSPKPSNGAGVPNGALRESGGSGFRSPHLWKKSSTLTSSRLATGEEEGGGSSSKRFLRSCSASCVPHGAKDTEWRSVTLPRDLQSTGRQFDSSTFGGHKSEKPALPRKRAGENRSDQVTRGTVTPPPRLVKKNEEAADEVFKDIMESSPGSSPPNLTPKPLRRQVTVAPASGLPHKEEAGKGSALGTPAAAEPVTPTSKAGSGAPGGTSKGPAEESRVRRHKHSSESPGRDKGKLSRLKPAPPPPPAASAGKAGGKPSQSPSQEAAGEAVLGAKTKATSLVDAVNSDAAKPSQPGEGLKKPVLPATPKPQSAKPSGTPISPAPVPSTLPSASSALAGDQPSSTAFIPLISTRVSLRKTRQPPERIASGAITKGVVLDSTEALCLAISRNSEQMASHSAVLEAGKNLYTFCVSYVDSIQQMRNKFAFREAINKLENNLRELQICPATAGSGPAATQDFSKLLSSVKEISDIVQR
Dual specificity mitogen-activated protein kinase kinase 2 (Homo sapiens), sequence (P36507 whole entry, the tested form may be a part): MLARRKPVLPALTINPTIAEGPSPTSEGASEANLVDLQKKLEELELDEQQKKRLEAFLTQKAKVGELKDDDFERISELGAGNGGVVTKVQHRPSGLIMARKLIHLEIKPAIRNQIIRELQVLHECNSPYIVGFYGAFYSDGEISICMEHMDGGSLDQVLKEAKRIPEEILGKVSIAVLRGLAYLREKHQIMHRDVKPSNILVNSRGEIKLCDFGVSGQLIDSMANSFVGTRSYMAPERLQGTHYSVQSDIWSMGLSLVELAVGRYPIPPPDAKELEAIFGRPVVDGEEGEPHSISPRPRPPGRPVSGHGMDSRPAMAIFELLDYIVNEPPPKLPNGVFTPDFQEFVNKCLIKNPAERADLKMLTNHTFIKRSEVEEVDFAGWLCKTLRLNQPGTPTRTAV
Maternal embryonic leucine zipper kinase, sequence (Q14680 whole entry, looked up, the tested form may be a part): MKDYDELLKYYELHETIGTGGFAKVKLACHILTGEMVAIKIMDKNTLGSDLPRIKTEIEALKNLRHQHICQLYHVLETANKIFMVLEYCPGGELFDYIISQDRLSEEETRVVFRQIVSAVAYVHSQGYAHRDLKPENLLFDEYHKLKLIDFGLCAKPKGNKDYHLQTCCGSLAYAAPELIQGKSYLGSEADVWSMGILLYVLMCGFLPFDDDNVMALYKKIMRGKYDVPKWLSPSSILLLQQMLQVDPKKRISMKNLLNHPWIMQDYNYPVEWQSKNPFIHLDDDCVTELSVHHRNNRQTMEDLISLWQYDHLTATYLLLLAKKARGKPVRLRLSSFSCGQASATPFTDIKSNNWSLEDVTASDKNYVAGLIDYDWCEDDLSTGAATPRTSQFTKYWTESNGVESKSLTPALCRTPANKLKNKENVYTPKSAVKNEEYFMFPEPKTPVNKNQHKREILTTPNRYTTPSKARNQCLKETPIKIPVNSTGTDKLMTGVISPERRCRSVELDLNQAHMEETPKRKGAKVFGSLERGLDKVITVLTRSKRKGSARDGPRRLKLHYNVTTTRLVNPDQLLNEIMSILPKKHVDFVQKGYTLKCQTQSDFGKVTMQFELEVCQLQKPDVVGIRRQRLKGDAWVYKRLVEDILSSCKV

As a reminder, the EC50 is the concentration needed to bring the measured effect to its halfway point. The inhibition is the share of the control response that was lost under treatment. By CC50 is commonly meant the concentration that lowers cell viability or growth by half. Broadly, the Papp is a coefficient for how fast a substance crosses the barrier. `CCOC(=O)c1cnc2ccc(-c3ccncc3)nc2c1N[C@H]1CC[C@H](CN(C)C)CC1`: the EC50 in series [1] was determined as 0.223 µM. In addition, the inhibition at 48 h, up to 0.27 µM was determined as 67% on AURKB (Aurora kinase B) [2] and 50% at AURKB (Aurora kinase B) [12]. Further, the CC50 was 3.86 µM in [3] and 8.05 µM with HEK-293T. In addition, the MEC in [4] worked out at 27 nM. In addition, the “inhibition (INH)” value (at Aurora kinase B [5]; at Aurora kinase B [8]; in series [9]) was “Not Active” in each case. The apparent permeability (Papp) at 2 h in series [6] amounted to 4.03 ×10⁻⁶ cm/s. Besides, the Activity was found to be 4.7% in [7]; 0% in series [10]; 43% in [14]; 67% at Aurora kinase B [15]; 55% in series [16]; 43% in series [18]. The t1/2 in [11] is reported as 32 min. For the same compound, the inhibition at 48 h, 0.09 µM at AURKB (Aurora kinase B) [13] was found to be 36%. Besides, the inhibition at 48 h, 0.03 µM at AURKB (Aurora kinase B) [17] came out at 31%. The Ratio CC50/EC50 in the series listed under Homo sapiens came out at 36.
